Source: ChEMBL document CHEMBL4038284, “Synthesis of novel quinoline-based 4,5-dihydro-1H-pyrazoles as potential anticancer, antifungal, antibacterial and antiprotozoal agents” (Eur J Med Chem, 2017)
In brackets after ≈: the same amount, converted by molar mass. Activity calls are given as the source filed them. No cut-off for these calls is given here.

Assays:
NCI-H522 = test: Growth inhibition of human NCI-H522 cells at 10 uM incubated for 48 hrs by sulforhodamine B assay; assay type: functional, cell-based
Procedure, shortened: (§1)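 NCI 60-line panel, single 10 μM dose. Cells were grown in RPMI-1640 with 5% FBS and 2 mM L-glutamine and pre-incubated 24 h before compound addition (DMSO stock). Exposure was 48 h at 37 °C, 5% CO2. Cells were fixed with cold TCA (10% final), stained with 0.4% SRB, bound dye dissolved in 10 mM Tris base, A515 read. Growth was taken relative to time-zero and untreated control plates.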

TK-10 = test: Growth inhibition of human TK10 cells at 10 uM incubated for 48 hrs by sulforhodamine B assay; assay type: functional, cell-based
Procedure, shortened: (§2)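 NCI-60 single-dose screen at 10 µM for 48 h. Cells were grown in RPMI-1640 with 5% FBS and 2 mM L-glutamine and preincubated 24 h before compound. Time-zero plates were TCA-fixed at compound addition. After exposure, cells were TCA-fixed, stained with SRB and read at 515 nm. Percentage growth was calculated against time-zero and untreated-control absorbances.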

Cryptococcus neoformans [1] = test: Growth inhibition of Cryptococcus neoformans ATCC 32264 at 62.5 ug/ml incubated for 48 hrs under dark condition by broth microdilution method relative to control; assay type: functional; conditions: ATCC 32264, 48 h, read-out: GI
Procedure, shortened: (§3)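 CLSI M27-A3 broth microdilution in RPMI-1640, DMSO ≤1%. Inoculum 1-5 × 10^3 CFU/mL. Incubated 48 h at 30 °C, dark. % inhibition = 100 − (OD405 test − sterility control)/(OD405 growth control − sterility control), with growth and sterility control wells. Triplicate.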

OVCAR-3 = test: Growth inhibition of human OVCAR3 cells at 10 uM incubated for 48 hrs by sulforhodamine B assay; assay type: functional, cell-based; procedure, shortened: as §1
MCF7 = test: Growth inhibition of human MCF7 cells at 10 uM incubated for 48 hrs by sulforhodamine B assay; assay type: functional, cell-based; procedure, shortened: as §1
LOX IMVI = test: Growth inhibition of human LOXIMVI cells at 10 uM incubated for 48 hrs by sulforhodamine B assay; assay type: functional, cell-based; procedure, shortened: as §1
SF-295 = test: Growth inhibition of human SF295 cells at 10 uM incubated for 48 hrs by sulforhodamine B assay; assay type: functional, cell-based; procedure, shortened: as §1
Cryptococcus neoformans [2] = test: Growth inhibition of Cryptococcus neoformans ATCC 32264 at 125 ug/ml incubated for 48 hrs under dark condition by broth microdilution method relative to control; assay type: functional; conditions: ATCC 32264, 48 h, read-out: GI; procedure, shortened: as §3
NCI-H23 = test: Growth inhibition of human NCI-H23 cells at 10 uM incubated for 48 hrs by sulforhodamine B assay; assay type: functional, cell-based; procedure, shortened: as §1
SK-MEL-5 = test: Growth inhibition of human SK-MEL-5 cells at 10 uM incubated for 48 hrs by sulforhodamine B assay; assay type: functional, cell-based; procedure, shortened: as §2
U-937 = test: Cytotoxicity against human U937 cells after 72 hrs by MTT assay; assay type: cell-based; conditions: u-937, 72 h
Procedure, shortened: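 Exponentially growing U-937 at 1 × 10^5 cells/mL in RPMI-1640 with 10% FBS were exposed to 200, 50, 12.5 and 3.125 µg/mL for 72 h at 37 °C, 5% CO2. MTT for 3 h, stopped with isopropanol/SDS, formazan read at 570 nm, blank-corrected. LC50 by Probit from % viability against untreated cells. Triplicate, at least two independent experiments.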

Cryptococcus neoformans [3] = test: Growth inhibition of Cryptococcus neoformans ATCC 32264 at 7.8 ug/ml incubated for 48 hrs under dark condition by broth microdilution method relative to control; assay type: functional; conditions: ATCC 32264, 48 h, read-out: GI; procedure, shortened: as §3
Leishmania panamensis = test: Antileshmanial activity against EpiR/GFP fused Leishmania panamensis MHOM/CO/87/UA140 intracellular amastigotes infected in human […] cells after 72 hrs by flow cytometric method; assay type: functional, cell-based; conditions: MHOM/CO/87/UA140, 72 h
Procedure, shortened: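 PMA-treated U-937 cells (3 × 10^5 cells/mL) infected with stationary-phase GFP L. panamensis promastigotes (15:1), 3 h at 34 °C, then washed. After 24 h, compounds added at 50, 12.5, 3.125 and 0.78 µg/mL for 72 h at 37 °C. EC50 by Probit; triplicate, two experiments.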

ACHN = test: Growth inhibition of human ACHN cells at 10 uM incubated for 48 hrs by sulforhodamine B assay; assay type: functional, cell-based
Procedure, shortened: (§4)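 NCI 60-cell-line screen at a single 10 µM dose. Cells in RPMI-1640 with 5% FBS and 2 mM L-glutamine, pre-incubated 24 h, then treated for 48 h at 37 °C. TCA fixation, sulforhodamine B staining, absorbance at 515 nm. Percentage growth calculated against time-zero and untreated controls.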

NCI/ADR-RES = test: Growth inhibition of human NCI/ADR-RES cells at 10 uM incubated for 48 hrs by sulforhodamine B assay; assay type: functional, cell-based; procedure, shortened: as §1
KM12 = test: Growth inhibition of human KM12 cells at 10 uM incubated for 48 hrs by sulforhodamine B assay; assay type: functional, cell-based; procedure, shortened: as §1
Candida albicans [4] = test: Growth inhibition of Candida albicans ATCC 10231 at 15.62 ug/ml incubated for 48 hrs under dark condition by broth microdilution method relative to control; assay type: functional; conditions: ATCC 10231, 48 h, read-out: GI; procedure, shortened: as §3
Escherichia coli = test: Antibacterial activity against Escherichia coli ATCC 25922 after 24 hrs by resazurin dye based microdilution assay; assay type: functional; conditions: ATCC 25922, 24 h
Procedure, shortened: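 MIC taken as the lowest concentration giving visible inhibition and/or by resazurin (1 mg/mL). Gentamicin was the control. Run in duplicate, repeated at least three times.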

RPMI-8226 = test: Growth inhibition of human RPMI8226 cells at 10 uM incubated for 48 hrs by sulforhodamine B assay; assay type: functional, cell-based; procedure, shortened: as §1
SNB-19 = test: Growth inhibition of human SNB19 cells at 10 uM incubated for 48 hrs by sulforhodamine B assay; assay type: functional, cell-based; procedure, shortened: as §2
SN12C = test: Growth inhibition of human SN12C cells at 10 uM incubated for 48 hrs by sulforhodamine B assay; assay type: functional, cell-based; procedure, shortened: as §2
MDA-MB-231 = test: Growth inhibition of human MDA-MB-231 cells at 10 uM incubated for 48 hrs by sulforhodamine B assay; assay type: functional, cell-based; procedure, shortened: as §1
Candida albicans [5] = test: Growth inhibition of Candida albicans ATCC 10231 at 31.25 ug/ml incubated for 48 hrs under dark condition by broth microdilution method relative to control; assay type: functional; conditions: ATCC 10231, 48 h, read-out: GI; procedure, shortened: as §3
Cryptococcus neoformans [6] = test: Antifungal activity against Cryptococcus neoformans ATCC 32264 incubated for 48 hrs under dark condition by broth microdilution method; assay type: functional; conditions: ATCC 32264, 48 h
Procedure, shortened: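 CLSI M27-A3 broth microdilution in RPMI-1640, DMSO ≤1%, compounds at 250-0.98 µg/mL final. Inoculum 1-5 × 10^3 CFU/mL. Incubated 48 h at 30 °C in a moist dark chamber, read at OD405. MIC80 and MIC50 taken from % inhibition dose-response curves (mean ± SEM, triplicate). Amphotericin B was the positive control.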

BT-549 = test: Growth inhibition of human BT549 cells at 10 uM incubated for 48 hrs by sulforhodamine B assay; assay type: functional, cell-based; procedure, shortened: as §4
UACC-62 = test: Growth inhibition of human UACC62 cells at 10 uM incubated for 48 hrs by sulforhodamine B assay; assay type: functional, cell-based; procedure, shortened: as §2
CAKI-1 = test: Growth inhibition of human Caki1 cells at 10 uM incubated for 48 hrs by sulforhodamine B assay; assay type: functional, cell-based; procedure, shortened: as §4

Structure (SMILES) | growth inhibition (GI) (NCI-H522) | growth inhibition (GI) (TK-10) | inhibition of growth at 62.5 µg/mL (Cryptococcus neoformans [1]) | growth inhibition (GI) (OVCAR-3) | growth inhibition (GI) (MCF7) | growth inhibition (GI) (LOX IMVI) | growth inhibition (GI) (SF-295) | inhibition of growth at 125 µg/mL (Cryptococcus neoformans [2]) | growth inhibition (GI) (NCI-H23) | growth inhibition (GI) (SK-MEL-5) | LC50 (U-937) | inhibition of growth at 7.8 µg/mL (Cryptococcus neoformans [3]) | EC50 (Leishmania panamensis) | growth inhibition (GI) (ACHN) | growth inhibition (GI) (NCI/ADR-RES) | growth inhibition (GI) (KM12) | inhibition of growth at 15.62 µg/mL (Candida albicans [4]) | MIC (Escherichia coli) | growth inhibition (GI) (RPMI-8226) | growth inhibition (GI) (SNB-19) | other results
COc1ccc(C2=NN(c3ccccc3)C(c3cccc(Nc4ccnc5cc(Cl)ccc45)c3)C2)cc1 (configuration not stated) | inactive | inactive | 10.6% | inactive | inactive | inactive | inactive | 16.9% | inactive | inactive | 28 µg/mL (≈ 55.4 µM) | 4.41% | 6.93 µg/mL (≈ 13.7 µM) | inactive | inactive | inactive | 8.21% | > 1000 µg/mL | inactive | inactive | growth inhibition (GI) (SN12C): inactive; growth inhibition (GI) (MDA-MB-231): inactive; inhibition of growth at 31.25 µg/mL (Candida albicans [5]): 13.4%; MIC50 (Cryptococcus neoformans [6]): ≥ 250 µg/mL; MIC80 (Cryptococcus neoformans [6]): ≥ 250 µg/mL; growth inhibition (GI) (BT-549): inactive; growth inhibition (GI) (UACC-62): inactive; growth inhibition (GI) (CAKI-1): inactive
COc1ccc(C2=NN(C=O)C(c3cccc(Nc4ccnc5cc(Cl)ccc45)c3)C2)cc1 (configuration not stated) | Active | Active | 43.5% | Active | Active | Active | Active | 52.5% | Active | Active | 0.3 µg/mL (≈ 0.657 µM) | 13.4% | 33.1 µg/mL (≈ 72.5 µM) | Active | Active | Active | 12.9% | > 1000 µg/mL | Active | Active | growth inhibition (GI) (SN12C): Active; growth inhibition (GI) (MDA-MB-231): Active; inhibition of growth at 31.25 µg/mL (Candida albicans [5]): 14.7%; MIC50 (Cryptococcus neoformans [6]): 125 µg/mL (≈ 274 µM); MIC80 (Cryptococcus neoformans [6]): ≥ 250 µg/mL; growth inhibition (GI) (BT-549): Active; growth inhibition (GI) (UACC-62): Active
COc1cc(C(=O)/C=C/c2cccc(Nc3ccnc4cc(Cl)ccc34)c2)cc(OC)c1OC | Active | Active | 6.09% | Active | Active | Active | Active | 6.74% | Active | Active | 0.9 µg/mL (≈ 1.89 µM) | 0% | 5.92 µg/mL (≈ 12.5 µM) | Active | Active | Active | 4.77% | > 1000 µg/mL | Active | Active | growth inhibition (GI) (SN12C): Active; growth inhibition (GI) (MDA-MB-231): Active; inhibition of growth at 31.25 µg/mL (Candida albicans [5]): 6.92%; MIC50 (Cryptococcus neoformans [6]): ≥ 250 µg/mL; MIC80 (Cryptococcus neoformans [6]): ≥ 250 µg/mL; growth inhibition (GI) (BT-549): Active; growth inhibition (GI) (UACC-62): Active
